Assay results: ChEMBL document CHEMBL1121504, “Aporphines. 31. Synthesis and antitumor activity of aporphine nitrogen mustards” (1980)

Key:
[1] = system: P388; experiment: (§1) Antitumor activity against intraperitoneally implanted P388 lymphocytic leukemia (P388) system at dose 50 mg/kg; type: functional, Mus musculus; details: route intraperitoneal
In short: (§2)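 P388 lymphocytic leukemia inoculated intraperitoneally and run under standard NCI screening protocols. Each compound was tested at several graded doses in mg/kg. Activity was read out as T/C for each dose, with confirmatory activity judged by the NCI criteria.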

[2] = system: P388; experiment: Antitumor activity against intraperitoneally implanted P388 lymphocytic leukemia (P388) system at dose 100 mg/kg; type: functional, Mus musculus; details: route intraperitoneal; in short: as §2
[3] = system: P388; experiment: (§3) Antitumor activity against intraperitoneally implanted P388 lymphocytic leukemia (P388) system at dose 12.5 mg/kg; type: functional, Mus musculus; details: route intraperitoneal; in short: as §2
[4] = system: P388; experiment: (§4) Antitumor activity against intraperitoneally implanted P388 lymphocytic leukemia (P388) system at dose 25 mg/kg; type: functional, Mus musculus; details: route intraperitoneal; in short: as §2
[5] = system: P388; experiment: Antitumor activity against intraperitoneally implanted P388 lymphocytic leukemia (P388) system at dose 18.75 mg/kg; type: functional, Mus musculus; details: route intraperitoneal; in short: as §2
[6] = system: P388; experiment: Antitumor activity against intraperitoneally implanted P388 lymphocytic leukemia (P388) system at dose 37.5 mg/kg; type: functional, Mus musculus; details: route intraperitoneal; in short: as §2
[7] = system: P388; experiment: Antitumor activity against intraperitoneally implanted P388 lymphocytic leukemia (P388) system at dose 105 mg/kg; type: functional, Mus musculus; details: route intraperitoneal; in short: as §2
[8] = system: P388; experiment: Antitumor activity against intraperitoneally implanted P388 lymphocytic leukemia (P388) system at dose 75 mg/kg; type: functional, Mus musculus; details: route intraperitoneal; in short: as §2
[9] = system: P388; experiment: Antitumor activity against intraperitoneally implanted P388 lymphocytic leukemia (P388) system at dose 300 mg/kg; type: functional, Mus musculus; details: route intraperitoneal; in short: as §2
[10] = system: P388; experiment: Antitumor activity against intraperitoneally implanted P388 lymphocytic leukemia (P388) system at dose 9.38 mg/kg; type: functional, Mus musculus; details: route intraperitoneal; in short: as §2
[11] = system: P388; experiment: Antitumor activity against intraperitoneally implanted P388 lymphocytic leukemia (P388) system at dose 4 mg/kg; type: functional, Mus musculus; details: route intraperitoneal
In short: (§5)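 Murine-screen tumor implanted intraperitoneally and treated at the listed mg/kg doses under standard NCI protocols. Activity is read out as T/C, the treated-to-control ratio.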

[12] = Antitumor activity against intracerebrally implanted ependymoblastoma (EM) tumor system at dose 0.25 mg/kg; type: functional
In short: (§6)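 Tumor implanted […] and treated at the listed mg/kg doses under standard NCI protocols. Activity is read out as T/C, the treated-to-control ratio.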

[13] = Antitumor activity against intraperitoneally implanted colon 26 (C26) […] system at dose 8 mg/kg; type: functional, Mus musculus; details: route intraperitoneal; in short: as §5
[14] = system: P388; experiment: Antitumor activity against intraperitoneally implanted P388 lymphocytic leukemia (P388) system at dose 8 mg/kg; type: functional, Mus musculus; details: route intraperitoneal; in short: as §5
[15] = Antitumor activity against intracerebrally implanted ependymoblastoma (EM) tumor system at dose 1 mg/kg; type: functional; in short: as §6
[16] = system: B16; experiment: Antitumor activity against intraperitoneally implanted B16 melanoma tumor system at dose 4 mg/kg; type: functional, Mus musculus; details: route intraperitoneal; in short: as §5
[17] = Antitumor activity against intraperitoneally implanted colon 26 (C26) […] system at dose 16 mg/kg; type: functional, Mus musculus; details: route intraperitoneal; in short: as §5
[18] = Antitumor activity against intraperitoneally implanted colon 26 (C26) […] system at dose 4 mg/kg; type: functional, Mus musculus; details: route intraperitoneal; in short: as §5
[19] = system: B16; experiment: Antitumor activity against intraperitoneally implanted B16 melanoma tumor system at dose 8 mg/kg; type: functional, Mus musculus; details: route intraperitoneal; in short: as §5
[20] = Antitumor activity against intracerebrally implanted ependymoblastoma (EM) tumor system at dose 4 mg/kg; type: functional; in short: as §6
[21] = Antitumor activity against intraperitoneally implanted colon 26 (C26) […] system at dose 32 mg/kg; type: functional, Mus musculus; details: route intraperitoneal; in short: as §5
[22] = system: B16; experiment: Antitumor activity against intraperitoneally implanted B16 melanoma tumor system at dose 16 mg/kg; type: functional, Mus musculus; details: route intraperitoneal; in short: as §5
[23] = Antitumor activity against intracerebrally implanted ependymoblastoma (EM) tumor system at dose 2 mg/kg; type: functional; in short: as §6
[24] = system: P388; experiment: Antitumor activity against intracerebrally implanted lymphocytic leukemia (P388) system at dose 8 mg/kg; type: functional, Mus musculus
[25] = system: P388; experiment: Antitumor activity against intracerebrally implanted lymphocytic leukemia (P388) system at dose 16 mg/kg; type: functional, Mus musculus
[26] = Antitumor activity against intracerebrally implanted ependymoblastoma (EM) tumor system at dose 0.5 mg/kg; type: functional; in short: as §6
[27] = system: P388; experiment: Antitumor activity against intraperitoneally implanted P388 lymphocytic leukemia (P388) system at dose 16 mg/kg; type: functional, Mus musculus; details: route intraperitoneal; in short: as §5
[28] = system: B16; experiment: Antitumor activity against intraperitoneally implanted B16 melanoma tumor system at dose 2 mg/kg; type: functional, Mus musculus; details: route intraperitoneal; in short: as §5
[29] = system: B16; experiment: Antitumor activity against intraperitoneally implanted B16 melanoma tumor system at dose 32 mg/kg; type: functional, Mus musculus; details: route intraperitoneal; in short: as §5
[30] = system: B16; experiment: Antitumor activity against B16 melanoma tumor system at dose 50 mg/kg; type: functional, Mus musculus
In short: (§7)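 B16 melanocarcinoma assay run at the listed mg/kg doses under standard NCI protocols. Activity is read out as T/C, the treated-to-control ratio.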

[31] = system: B16; experiment: Antitumor activity against B16 melanoma tumor system at dose 25 mg/kg; type: functional, Mus musculus; in short: as §7
[32] = system: P388; experiment: as §3; type: functional, Mus musculus; details: route intraperitoneal; in short: as §5; remark: listed apart in the source
[33] = system: B16; experiment: Antitumor activity against B16 melanoma tumor system at dose 1.56 mg/kg; type: functional, Mus musculus; in short: as §7
[34] = system: P388; experiment: Antitumor activity against intraperitoneally implanted P388 lymphocytic leukemia (P388) system at dose 3.13 mg/kg; type: functional, Mus musculus; details: route intraperitoneal; in short: as §5
[35] = system: P388; experiment: as §4; type: functional, Mus musculus; details: route intraperitoneal; in short: as §5; remark: listed apart in the source
[36] = system: P388; experiment: Antitumor activity against intraperitoneally implanted P388 lymphocytic leukemia (P388) system at dose 6.25 mg/kg; type: functional, Mus musculus; details: route intraperitoneal; in short: as §5
[37] = system: B16; experiment: Antitumor activity against B16 melanoma tumor system at dose 6.25 mg/kg; type: functional, Mus musculus; in short: as §7
[38] = system: B16; experiment: Antitumor activity against B16 melanoma tumor system at dose 3.13 mg/kg; type: functional, Mus musculus; in short: as §7
[39] = system: P388; experiment: as §1; type: functional, Mus musculus; details: route intraperitoneal; in short: as §5; remark: listed apart in the source
[40] = system: B16; experiment: Antitumor activity against B16 melanoma tumor system at dose 12.5 mg/kg; type: functional, Mus musculus; in short: as §7

COc1ccc2c(c1O)-c1cccc3c1C(C2)N(CCOCCCl)CC3 (stereo not given)
T/C [1]: 101 | T/C [2]: 104 | T/C [3]: 99 | T/C [4]: 107

COc1ccc2c(c1O)-c1cccc3c1C(C2)N(CCOC(=O)NCCCl)CC3 (stereo not given)
T/C [5]: 99 | T/C [6]: 97 | T/C [7]: 99 | T/C [8]: 99 | T/C [9]: 105 | T/C [10]: 101

COc1ccc2c(c1O)-c1cccc3c1C(C2)N(CCCl)CC3 (stereo not given)
T/C [11]: 151 | T/C [12]: 105 | T/C [13]: 119 | T/C [14]: 114 | T/C [15]: 96 | T/C [16]: 106 | T/C [17]: 108 | T/C [18]: 107 | T/C [19]: 102 | T/C [20]: 104 | T/C [21]: 124 | T/C [22]: 106 | T/C [23]: 99 | T/C [24]: 96 | T/C [25]: 107 | T/C [26]: 100 | T/C [27]: 128 | T/C [28]: 100 | T/C [29]: 103

COc1ccc2c(c1OC(C)=O)-c1cc(OC(C)=O)cc3c1C(C2)N(C(=O)CN(CCCl)CCCl)CC3 (stereo not given)
T/C [30]: 170 | T/C [31]: 150 | T/C [32]: 170 | T/C [33]: 120 | T/C [34]: 138 | T/C [35]: 185 | T/C [36]: 150 | T/C [37]: 159 | T/C [38]: 120 | T/C [39]: 95 | T/C [40]: 150
